Tests used:
[1] = organism: Homo sapiens; assay: Induction of microtubule stabilization in human QBI293 cells assessed as increase in acetylated tubulin levels at 1 uM after 4 hrs by ELISA relative to control; assay type: cell-based
Method in brief: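 QBI-293 cells grown in DMEM/10% FBS at 37 °C, 5% CO2, plated 6 × 10⁵ cells/well overnight, then treated with vehicle or compound (1 and 10 μM) for 4 h. Lysis was in RIPA with protease inhibitors, 1 mM PMSF and 1 μM TSA, followed by 100000g spin for 30 min. Acetylated α-tubulin was measured by ELISA on BCA-quantified supernatant, reported as fold change vs DMSO, at least triplicate, t test.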

[2] = Change in total alpha-tubulin levels in human QBI293 cells at 1 uM after 4 hrs by ELISA relative to control; conditions: qbi293, 4 h
[3] = organism: Rattus norvegicus; assay: Inhibition of 5-LOX-mediated LTB4 production in arachidonic acid-stimulated RBL1 cells at 10 uM preincubated for 2 hrs followed by A23187 induction for 15 mins by LC/MS/MS analysis relative to control
Method in brief: (§1)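 RBL-1 cells grown in RPMI/10% FBS, plated 9 × 10⁵ cells/well, held 2 h at 37 °C, then given compound for 2 h (screen at 10 μM, then concentration–response in triplicate). Stimulation was 12 μM A23187 for 15 min. Supernatants were extracted with MeOH/0.01% BHT and LTB₄ quantified by UPLC-MS/MS in negative ion mode.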

[4] = Change in total alpha-tubulin levels in human QBI293 cells at 10 uM after 4 hrs by ELISA relative to control; assay type: cell-based; conditions: qbi293, 4 h
Method in brief: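 QBI-293 cells grown in DMEM/10% FBS at 37 °C, 5% CO2, plated 6 × 10⁵ cells/well, left overnight, then given vehicle or compound (1 and 10 μM) for 4 h. Cells were lysed in RIPA with protease inhibitors, 1 mM PMSF and 1 μM TSA, then spun at 100000g for 30 min. Total α-tubulin was measured by ELISA, normalized by BCA protein, expressed as fold change vs DMSO, triplicate, two-tailed unpaired t test.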

[5] = target: T1, Cyclooxygenase (Rattus norvegicus, UniProt P35355+Q63921); assay: Inhibition of COX-mediated PGD2/PGE2 production in arachidonic acid-stimulated RBL1 cells preincubated for 2 hrs followed by A23187 induction for 15 mins by LC/MS/MS analysis
T1 sequence (P35355 whole entry): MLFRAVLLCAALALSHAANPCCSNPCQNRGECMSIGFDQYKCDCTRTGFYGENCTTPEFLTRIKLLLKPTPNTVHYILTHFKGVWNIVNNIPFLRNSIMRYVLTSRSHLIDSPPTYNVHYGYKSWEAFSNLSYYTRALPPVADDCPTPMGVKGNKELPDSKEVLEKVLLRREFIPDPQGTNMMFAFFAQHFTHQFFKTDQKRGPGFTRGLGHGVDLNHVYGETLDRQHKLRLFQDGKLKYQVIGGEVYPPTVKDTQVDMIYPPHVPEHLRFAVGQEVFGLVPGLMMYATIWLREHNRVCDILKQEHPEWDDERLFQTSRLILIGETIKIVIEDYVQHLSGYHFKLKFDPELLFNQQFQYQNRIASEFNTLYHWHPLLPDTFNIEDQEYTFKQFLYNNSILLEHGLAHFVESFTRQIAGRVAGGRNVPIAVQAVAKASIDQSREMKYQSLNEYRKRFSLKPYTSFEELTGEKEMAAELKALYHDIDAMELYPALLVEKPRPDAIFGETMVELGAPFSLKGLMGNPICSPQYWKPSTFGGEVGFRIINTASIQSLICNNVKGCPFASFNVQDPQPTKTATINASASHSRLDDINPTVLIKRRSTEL
T1 sequence (Q63921 whole entry): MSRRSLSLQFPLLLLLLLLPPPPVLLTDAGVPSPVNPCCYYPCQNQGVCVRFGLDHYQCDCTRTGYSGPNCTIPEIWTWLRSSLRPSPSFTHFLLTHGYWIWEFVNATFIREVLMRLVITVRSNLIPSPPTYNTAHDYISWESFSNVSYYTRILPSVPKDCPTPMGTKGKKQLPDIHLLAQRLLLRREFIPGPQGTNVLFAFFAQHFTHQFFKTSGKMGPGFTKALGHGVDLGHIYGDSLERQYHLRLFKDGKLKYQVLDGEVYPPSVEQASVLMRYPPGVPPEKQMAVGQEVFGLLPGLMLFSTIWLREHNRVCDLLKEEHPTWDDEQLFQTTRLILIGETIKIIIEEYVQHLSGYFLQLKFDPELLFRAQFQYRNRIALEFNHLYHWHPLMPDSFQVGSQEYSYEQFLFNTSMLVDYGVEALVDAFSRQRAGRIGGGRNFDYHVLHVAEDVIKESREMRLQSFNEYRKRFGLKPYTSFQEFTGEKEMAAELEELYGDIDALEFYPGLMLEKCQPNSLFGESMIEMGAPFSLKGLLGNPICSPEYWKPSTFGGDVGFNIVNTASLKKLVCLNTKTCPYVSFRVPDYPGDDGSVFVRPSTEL
Method in brief: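 RBL-1 cells in RPMI/10% FBS, 9 × 10⁵ cells/well, held 2 h, then exposed to compound for 2 h at multiple concentrations in triplicate. Stimulation was 12 μM A23187 for 15 min. Eicosanoids were extracted with MeOH/0.01% BHT, and PGD₂ plus PGE₂ measured by UPLC-MS/MS (negative ion, 351 > 315).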

[6] = Drug uptake in mouse brain at 2 mg/kg, ip administered as cassette dosing after 1 hr by LC-MS/MS method; assay type: ADME, organism-based; conditions: read-out: Drug uptake
Method in brief: (§2)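 Groups of three 2–5-month-old CD-1 or B6SJL mice, sexes kept separate, were cassette-dosed i.p. in DMSO at 2 mg/kg with two or three compounds given together. Plasma and brain homogenate levels were measured at a single time point and scaled proportionally up to 5 mg/kg. The brain/plasma ratio was derived from these, reported as mean ± SD.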

[7] = Plasma concentration in mouse at 2 mg/kg, ip administered as cassette dosing after 1 hr by LC-MS/MS method; assay type: ADME, organism-based; method in brief: as §2
[8] = Inhibition of 5-LOX-mediated LTB4 production in arachidonic acid-stimulated RBL1 cells preincubated for 2 hrs followed by A23187 induction for 15 mins by LC/MS/MS analysis; conditions: Rattus norvegicus, RBL-1; method in brief: as §1
[9] = Ratio of drug level in brain to plasma in mouse at 2 mg/kg, ip administered as cassette dosing; assay type: ADME, organism-based; conditions: read-out: BPR; method in brief: as §2
[10] = Ratio of drug level in brain to plasma in mouse at 5 mg/kg, ip administered as single dose; assay type: ADME, organism-based; conditions: read-out: BPR
Method in brief: (§3)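 Groups of three CD-1 or B6SJL mice, 2–5 months old, sexes not mixed, received a single 5 mg/kg i.p. dose in DMSO. Compound was quantified in plasma and brain homogenate at a single time point, and the brain/plasma ratio was derived from these. Values are mean ± SD.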

[11] = Plasma concentration in mouse at 5 mg/kg, ip administered as single dose after 1 hr by LC-MS/MS method; assay type: ADME, organism-based; method in brief: as §3
[12] = Drug uptake in mouse brain at 5 mg/kg, ip administered as single dose after 1 hr by LC-MS/MS method; assay type: ADME, organism-based; conditions: read-out: Drug uptake; method in brief: as §3
[13] = organism: Rattus norvegicus; conditions: at 10 nM
[14] = target: Cyclooxygenase (Rattus norvegicus) (UniProt P35355+Q63921); conditions: at 10 nM

| Structure (SMILES) | FC [2] | inhibition [3] [%] | fold change (FC) [4] | IC50 [5] [µM] | IC50 [8] [µM] | fold change (FC) [1] | Activity [2] | further results |
| --- | --- | --- | --- | --- | --- | --- | --- | --- |
| COc1ccc(F)c(-c2c(Cl)nc(Cl)n2-c2ccc(Cl)cc2)c1F | 0.4 | 88 | 0.9 |  |  | 5.1 |  |  |
| Cc1cc(F)c(-c2c(Cl)ncn2-c2ccc(Cl)cc2)c(F)c1 |  | 75 |  | 1.8 | 11.7 |  | Non-Toxic | concentration at 1 h [6]: 0.3 µM; concentration at 1 h [7]: 0.11 µM; Kp [9]: 2.5 |
| COc1cc(F)c(-c2c(Cl)nc(Cl)n2-c2ccc(Cl)cc2)c(F)c1 | 0.3 | 38 | 0.6 |  |  | 3.3 |  |  |
| CC(C)c1ccc2c(c1)c(SC(C)(C)C)c(CC(C)(C)C(=O)O)n2Cc1ccc(Cl)cc1 |  |  |  |  |  |  |  | inhibition [13]: 70%; inhibition [14]: < 10% |
| Cc1ncn(-c2ccc(Cl)cc2)c1-c1c(F)ccc(Cl)c1F |  | 71 |  | 12.1 | 13.4 |  | Non-Toxic | concentration at 1 h [6]: 0.6 µM; concentration at 1 h [7]: 0.5 µM; Kp [9]: 1.4 |
| Cc1ccc(F)c(-c2cnc(Cl)n2-c2ccc(Cl)cc2)c1F | 0.9 | 69 | 0.8 |  |  |  |  |  |
| Fc1ccc(F)c(-c2c(Cl)ncn2-c2ccc(Cl)cc2)c1F |  | 69 |  | 2.9 | 2.4 |  | Non-Toxic | Kp [10]: 2.8; concentration at 1 h [11]: 0.3 µM; concentration at 1 h [12]: 0.7 µM |
| Fc1cccc(F)c1-c1cncn1-c1ccc(Cl)cc1 |  | 46 | 1.2 |  |  |  |  |  |
| COc1ccc(-n2cnc(Cl)c2-c2c(F)cc(F)cc2F)cc1 |  | 86 |  | 2.4 | 9.7 |  | Non-Toxic |  |
| C[C@H](Nc1c(-c2c(F)cc(F)cc2F)c(Cl)nc2ncnn12)C(F)(F)F |  |  |  |  |  | 2.5 | Non-Toxic |  |
| C[C@H](Nc1c(-c2c(F)cc(OCCCN(C)C)cc2F)c(Cl)nc2ncnn12)C(F)(F)F | 0.4 |  | 0.7 |  |  | 6 |  |  |
| Fc1cc(-n2cnc(Cl)c2-c2c(F)ccc(F)c2F)ccc1Cl |  | 66 |  | 4.6 | 6 |  | Non-Toxic | Kp [10]: 3; concentration at 1 h [11]: 0.24 µM; concentration at 1 h [12]: 0.7 µM |

The next lines start with results.

| FC [2] | inhibition [3] [%] | fold change (FC) [4] | IC50 [5] [µM] | IC50 [8] [µM] | Structure (SMILES) | fold change (FC) [1] | Activity [2] | further results |
| --- | --- | --- | --- | --- | --- | --- | --- | --- |
| 0.6 | 84 |  |  |  | Cc1nc(Cl)c(-c2c(F)ccc(Cl)c2F)n1-c1ccc(Cl)cc1 | 1.7 |  |  |
|  | 71 |  | 1 | 12.5 | Clc1ccc(-n2cnc(Cl)c2-c2ccccc2)cc1 |  | Non-Toxic | concentration at 1 h [6]: 0.2 µM; concentration at 1 h [7]: 0.08 µM; Kp [9]: 2.4 |
| 0.3 | 88 | 0.6 |  |  | COc1cc(F)c(-c2c(Cl)nc(C)n2-c2ccc(Cl)cc2)c(F)c1 | 7.1 |  |  |
|  | 63 |  | 2.2 | 9.5 | Fc1ccc(Cl)c(F)c1-c1c(Cl)ncn1-c1ccc(Cl)cc1 |  | Non-Toxic | Kp [10]: 2.1; concentration at 1 h [11]: 0.19 µM; concentration at 1 h [12]: 0.4 µM |
|  | 75 |  | 9.8 | 20.8 | COc1ccc(-n2c(-c3c(F)cc(F)cc3F)cnc2Cl)cc1 |  | Non-Toxic | concentration at 1 h [6]: 0.21 µM; concentration at 1 h [7]: 0.21 µM; Kp [9]: 0.9 |
| 0.7 | 75 | 0.8 |  |  | Cc1nc(Cl)c(-c2c(F)ccc(F)c2F)n1-c1ccc(Cl)c(F)c1 | 3.9 |  |  |
|  | 81 |  |  |  | CCc1nc(Cl)c(-c2c(F)cccc2F)n1-c1ccc(Cl)cc1 | 1.8 | Non-Toxic |  |
|  | 92 |  | 15 | 10.7 | Fc1cccc(F)c1-c1cnc(Cl)n1-c1ccc(Cl)cc1 |  | Non-Toxic | Kp [10]: 1.9; concentration at 1 h [11]: 0.48 µM; concentration at 1 h [12]: 0.9 µM |
|  | 76 |  | 2.4 | 13.8 | Fc1cccc(F)c1-c1c(Cl)ncn1-c1ccc(Cl)cc1 |  | Non-Toxic | concentration at 1 h [6]: 0.7 µM; concentration at 1 h [7]: 0.4 µM; Kp [9]: 1.9 |
|  | 40 | 1.2 |  |  | Cc1nc(C)n(-c2ccc(Cl)cc2)c1-c1c(F)cccc1F |  |  |  |
|  | 74 | 1.2 | 4.7 | 23.7 | Cc1ncn(-c2ccc(Cl)cc2)c1-c1c(F)ccc(F)c1F |  |  | concentration at 1 h [6]: 0.4 µM; concentration at 1 h [7]: 0.2 µM; Kp [9]: 1.9 |
|  | 78 |  | 6.5 | 7.8 | Fc1ccc(Br)c(F)c1-c1c(Cl)ncn1-c1ccc(Cl)cc1 |  | Non-Toxic | Kp [10]: 0.9; concentration at 1 h [11]: 0.26 µM; concentration at 1 h [12]: 0.24 µM |
|  | 96 |  | 2.2 | 2.5 | Fc1ccc(F)c(-c2cnc(Cl)n2-c2ccc(Cl)cc2)c1 |  | Non-Toxic | concentration at 1 h [6]: 0.2 µM; concentration at 1 h [7]: 0.06 µM; Kp [9]: 3.3 |
| 0.8 | 87 |  |  |  | Cc1nc(Cl)c(-c2c(F)cccc2F)n1-c1ccc(Cl)cc1 | 2.5 |  |  |
